Measured values published in ChEMBL document CHEMBL3102799, “Glutathione-analogous peptidyl phosphorus esters as mechanism-based inhibitors of γ-glutamyl transpeptidase for probing cysteinyl-glycine binding site” (Bioorg Med Chem, 2014).
Calls of active or inactive are those of the source. No cut-off for these calls is given here.

Test system: Escherichia coli
Experiment: Binding affinity to Cys-Gly binding site of Escherichia coli GGT by ion-spray mass spectroscopy analysis
Settings: not given

Structure (SMILES) | Activity
CC[C@H](O[P@@](=O)(CCC(N)C(=O)O)Oc1ccccc1)C(=O)NCC(=O)O (mixture of isomers) | Active

Target: Glutathione hydrolase 1 proenzyme (Homo sapiens) (UniProt P19440)
Sequence (P19440 1-380 limits assumed): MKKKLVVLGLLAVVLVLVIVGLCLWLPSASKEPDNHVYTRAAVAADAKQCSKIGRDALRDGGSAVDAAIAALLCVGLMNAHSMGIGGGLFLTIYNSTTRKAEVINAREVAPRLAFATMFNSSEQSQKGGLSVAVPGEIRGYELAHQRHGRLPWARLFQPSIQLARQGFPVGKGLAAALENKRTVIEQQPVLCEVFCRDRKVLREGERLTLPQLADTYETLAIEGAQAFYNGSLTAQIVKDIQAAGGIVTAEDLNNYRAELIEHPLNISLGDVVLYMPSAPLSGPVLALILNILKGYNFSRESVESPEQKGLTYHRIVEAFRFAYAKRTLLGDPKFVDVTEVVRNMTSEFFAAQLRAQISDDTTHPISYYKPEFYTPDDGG
Sequence (P19440 381-569 limits assumed): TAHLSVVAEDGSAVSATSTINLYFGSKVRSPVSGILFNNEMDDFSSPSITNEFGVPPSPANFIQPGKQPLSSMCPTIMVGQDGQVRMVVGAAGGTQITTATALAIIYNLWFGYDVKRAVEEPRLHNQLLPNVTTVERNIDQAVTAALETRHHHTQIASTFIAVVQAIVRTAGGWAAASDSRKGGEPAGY
Experiment: Inhibition of hydrolytic activity of human GGT using 7-(N-gamma-glutamylamino)-4-methylcoumarin as substrate assessed as release of AMC by fluorescence assay
Settings: TDE = time-dependent effect
Summary of the method: (§1)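 Human GGT (HC-GTP, BSA-stabilised, used unpurified). Enzyme added to preincubated inhibitor plus 4.0 μM γ-Glu-AMC (final; Km 12.6 μM) in 100 mM sodium succinate pH 5.5, 25°C, no acceptor. AMC fluorescence (ex 350/em 440 nm) read continuously 10 min against AMC calibration; first-order fit of progress curves gives kobs; kon derived as kobs = kon[I]/(1+[S]/Km).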

Structure (SMILES) | inhibition
N[C@@H](CCP(=O)(CCC(=O)NCC(=O)O)Oc1ccccc1)C(=O)O (mixture of isomers) | tde

Test system: Escherichia coli
Experiment: Inhibition of hydrolytic activity of Escherichia coli GGT using 7-(N-gamma-glutamylamino)-4-methylcoumarin as substrate assessed as release of AMC at 1 mM by fluorescence assay
Settings: TDE = time-dependent effect
Summary of the method: (§2)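 E. coli enzyme purified from periplasmic fraction of recombinant E. coli K-12 (SH642). Time-dependent inactivation, pseudo-first-order: enzyme added to preincubated inhibitor plus 0.2 μM γ-Glu-AMC (final; equals Km) in 100 mM sodium succinate pH 5.5, 25°C, no acceptor substrate. AMC release (ex 350/em 440 nm) followed continuously 10 min; progress curves fit first-order for kobs; kon from kobs = kon[I]/(1+[S]/Km).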

Structure (SMILES) | inhibition
NC(CC[P@@](=O)(Oc1ccccc1)O[C@@H](Cc1ccccc1)C(=O)NCC(=O)O)C(=O)O (mixture of isomers) | tde
CC[C@H](O[P@@](=O)(CCC(N)C(=O)O)Oc1ccccc1)C(=O)NCC(=O)O (mixture of isomers) | tde
NC(CC[P@@](=O)(Oc1ccccc1)O[C@@H](CI)C(=O)NCC(=O)O)C(=O)O (mixture of isomers) | tde
NC(CC[P@@](=O)(Oc1ccccc1)O[C@@H](CCl)C(=O)NCC(=O)O)C(=O)O (mixture of isomers) | tde
CCCC[C@H](O[P@@](=O)(CCC(N)C(=O)O)Oc1ccccc1)C(=O)NCC(=O)O (mixture of isomers) | tde
CCCC[C@H](O[P@@](=O)(CCC(N)C(=O)O)Oc1ccccc1)C(=O)OC (mixture of isomers) | tde

Target: Glutathione hydrolase 1 proenzyme (Homo sapiens) (UniProt P19440)
Experiment: Irreversible inhibition of hydrolytic activity of human GGT using 7-(N-gamma-glutamylamino)-4-methylcoumarin as substrate assessed as release of AMC at 1 mM after 10 mins by fluorescence assay
Settings: not given
Summary of the method: as §1

Structure (SMILES) | inhibition
CC[C@H](O[P@@](=O)(CCC(N)C(=O)O)Oc1ccccc1)C(=O)NCC(=O)O (mixture of isomers) | Active

Test system: Escherichia coli
Experiment: Inhibition of hydrolytic activity of Escherichia coli GGT using 7-(N-gamma-glutamylamino)-4-methylcoumarin as substrate assessed as release of AMC at 1.5 mM after 10 mins by fluorescence assay
Settings: not given
Summary of the method: as §2

Structure (SMILES) | inhibition
N[C@@H](CCP(=O)(CCC(=O)NCC(=O)O)Oc1ccccc1)C(=O)O (mixture of isomers) | inactive

Test system: Escherichia coli
Experiment: Inhibition of hydrolytic activity of Escherichia coli GGT using 7-(N-gamma-glutamylamino)-4-methylcoumarin as substrate assessed as release of AMC at 1 mM after 10 mins by fluorescence assay
Settings: not given
Summary of the method: as §2

Structure (SMILES) | inhibition
CCCC[C@@H](O[P@@](=O)(CCC(N)C(=O)O)Oc1ccccc1)C(=O)NCC(=O)O (mixture of isomers) | inactive
CC[C@H](O[P@](=O)(CCC(N)C(=O)O)OC)C(=O)NCC(=O)O (mixture of isomers) | inactive

Target: Glutathione hydrolase 1 proenzyme (Homo sapiens) (UniProt P19440)
Experiment: Inhibition of hydrolytic activity of human GGT using 7-(N-gamma-glutamylamino)-4-methylcoumarin as substrate assessed as release of AMC at 1 mM after 10 mins by fluorescence assay
Settings: not given
Summary of the method: as §1

Structure (SMILES) | inhibition
CCCC[C@@H](O[P@@](=O)(CCC(N)C(=O)O)Oc1ccccc1)C(=O)NCC(=O)O (mixture of isomers) | inactive
CC[C@H](O[P@](=O)(CCC(N)C(=O)O)OC)C(=O)NCC(=O)O (mixture of isomers) | inactive
CCCC[C@H](O[P@@](=O)(CCC(N)C(=O)O)Oc1ccccc1)C(=O)OC (mixture of isomers) | inactive
CCCC[C@@H](O[P@](=O)(CCC(N)C(=O)O)Oc1ccccc1)C(=O)NCC(=O)O (mixture of isomers) | inactive
CCCC[C@H](O[P@](=O)(CCC(N)C(=O)O)Oc1ccccc1)C(=O)NCC(=O)O (stereo partly drawn) | inactive

Target: Glutathione hydrolase 1 proenzyme (Homo sapiens) (UniProt P19440)
Experiment: Ratio of acivicin to compound for hydrolytic activity of human GGT
Settings: not given

Structure (SMILES) | Ratio
CC[C@H](O[P@@](=O)(CCC(N)C(=O)O)Oc1ccccc1)C(=O)NCC(=O)O (mixture of isomers) | > 360

Test system: Escherichia coli
Experiment: Inhibition of hydrolytic activity of Escherichia coli GGT using 7-(N-gamma-glutamylamino)-4-methylcoumarin as substrate assessed as release of AMC after 10 mins by fluorescence assay
Settings: not given

Structure (SMILES) | K [M⁻¹ s⁻¹]
NC(CC[P@@](=O)(Oc1ccccc1)O[C@@H](Cc1ccccc1)C(=O)NCC(=O)O)C(=O)O (mixture of isomers) | 389
CC[C@H](O[P@@](=O)(CCC(N)C(=O)O)Oc1ccccc1)C(=O)NCC(=O)O (mixture of isomers) | 109
CCC(OP(=O)(CCC(N)C(=O)O)Oc1ccccc1)C(=O)NCC(=O)O (mixture of isomers) | 80
NC(CC[P@@](=O)(Oc1ccccc1)O[C@@H](CI)C(=O)NCC(=O)O)C(=O)O (mixture of isomers) | 98.4
NC(CCP(=O)(OCC(=O)NCC(=O)O)Oc1ccccc1)C(=O)O (mixture of isomers) | 80.6
NC(CC[P@@](=O)(Oc1ccccc1)O[C@@H](CCl)C(=O)NCC(=O)O)C(=O)O (mixture of isomers) | 188
CCCC[C@H](O[P@@](=O)(CCC(N)C(=O)O)Oc1ccccc1)C(=O)NCC(=O)O (mixture of isomers) | 50.7
N[C@H](C(=O)O)[C@@H]1CC(Cl)=NO1 | 4200
CCCC[C@H](O[P@@](=O)(CCC(N)C(=O)O)Oc1ccccc1)C(=O)OC (mixture of isomers) | 8.83
CCCC[C@@H](O[P@](=O)(CCC(N)C(=O)O)Oc1ccccc1)C(=O)NCC(=O)O (mixture of isomers) | 1.3
CCCC[C@H](O[P@](=O)(CCC(N)C(=O)O)Oc1ccccc1)C(=O)NCC(=O)O (stereo partly drawn) | 1.7

Target: Glutathione hydrolase 1 proenzyme (Homo sapiens) (UniProt P19440)
Experiment: Inhibition of hydrolytic activity of human GGT using 7-(N-gamma-glutamylamino)-4-methylcoumarin as substrate assessed as release of AMC after 10 mins by fluorescence assay
Settings: not given
Summary of the method: as §1

Structure (SMILES) | K [M⁻¹ s⁻¹]
NC(CC[P@@](=O)(Oc1ccccc1)O[C@@H](Cc1ccccc1)C(=O)NCC(=O)O)C(=O)O (mixture of isomers) | 4.44
CC[C@H](O[P@@](=O)(CCC(N)C(=O)O)Oc1ccccc1)C(=O)NCC(=O)O (mixture of isomers) | 145
CCC(OP(=O)(CCC(N)C(=O)O)Oc1ccccc1)C(=O)NCC(=O)O (mixture of isomers) | 75
NC(CC[P@@](=O)(Oc1ccccc1)O[C@@H](CI)C(=O)NCC(=O)O)C(=O)O (mixture of isomers) | 43.6
NC(CCP(=O)(OCC(=O)NCC(=O)O)Oc1ccccc1)C(=O)O (mixture of isomers) | 44.5
NC(CC[P@@](=O)(Oc1ccccc1)O[C@@H](CCl)C(=O)NCC(=O)O)C(=O)O (mixture of isomers) | 40.3
CCCC[C@H](O[P@@](=O)(CCC(N)C(=O)O)Oc1ccccc1)C(=O)NCC(=O)O (mixture of isomers) | 63.2
N[C@H](C(=O)O)[C@@H]1CC(Cl)=NO1 | 0.4
N[C@@H](CCP(=O)(CCC(=O)NCC(=O)O)Oc1ccccc1)C(=O)O (mixture of isomers) | 1.35
